Test results taken from ChEMBL document CHEMBL4414601 (J Med Chem, 2019).
≈ marks a conversion by molar mass, not a printed value.

How the values were obtained:
[1] = Aqueous solubility of compound; conditions: buffer
[2] = Permeability of compound by PAMPA
[3] = Clearance in mouse liver microsomes at 0.5 uM measured up to 45 mins in presence of NADPH by HPLC-MS/MS analysis; format: ADME, Microsome
[4] = Clearance in rat liver microsomes at 0.5 uM measured up to 45 mins in presence of NADPH by HPLC-MS/MS analysis; format: ADME, Microsome
[5] = molecular target: T1, Beta-2 adrenergic receptor (Homo sapiens, UniProt P07550); test: Agonist activity at human beta2 adrenoceptor
[6] = molecular target: T1, Beta-2 adrenergic receptor; test: Antagonist activity at human beta2 adrenoceptor
[7] = molecular target: Voltage-gated potassium channel, IKs; KCNQ1(Kv7.1)/KCNE1(MinK) (Homo sapiens, UniProt P15382+P51787); test: Inhibition of human KCNQ1/KCNE1
[8] = molecular target: T2, Aryl hydrocarbon receptor (Homo sapiens, UniProt P35869); test: Agonist activity at human aryl hydrocarbon receptor
T2 sequence (P35869 whole entry): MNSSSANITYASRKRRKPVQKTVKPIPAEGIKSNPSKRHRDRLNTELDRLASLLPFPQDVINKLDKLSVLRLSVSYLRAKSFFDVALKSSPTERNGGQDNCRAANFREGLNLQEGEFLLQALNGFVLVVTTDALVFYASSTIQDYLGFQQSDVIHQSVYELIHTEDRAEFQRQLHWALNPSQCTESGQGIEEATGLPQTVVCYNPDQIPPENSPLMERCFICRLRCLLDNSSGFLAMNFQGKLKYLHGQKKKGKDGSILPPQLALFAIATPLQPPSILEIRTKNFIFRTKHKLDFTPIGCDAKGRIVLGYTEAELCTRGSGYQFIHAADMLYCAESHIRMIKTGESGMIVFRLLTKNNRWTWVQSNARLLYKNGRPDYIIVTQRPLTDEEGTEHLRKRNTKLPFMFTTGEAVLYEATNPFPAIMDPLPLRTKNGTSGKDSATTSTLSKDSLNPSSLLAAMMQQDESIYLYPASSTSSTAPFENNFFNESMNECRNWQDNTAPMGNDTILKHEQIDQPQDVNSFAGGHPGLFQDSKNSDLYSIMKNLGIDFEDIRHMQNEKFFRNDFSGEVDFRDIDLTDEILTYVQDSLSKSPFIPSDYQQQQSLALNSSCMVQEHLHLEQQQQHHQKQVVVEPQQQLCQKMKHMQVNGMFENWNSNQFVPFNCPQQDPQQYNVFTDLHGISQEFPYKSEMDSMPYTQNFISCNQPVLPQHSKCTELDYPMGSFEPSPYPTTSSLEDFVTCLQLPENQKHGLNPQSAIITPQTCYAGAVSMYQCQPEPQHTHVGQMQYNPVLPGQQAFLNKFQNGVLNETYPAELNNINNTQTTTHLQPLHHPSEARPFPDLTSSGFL

Acetylcholinesterase = Acetylcholinesterase (Homo sapiens, UniProt P22303); test: Inhibition of AChE (unknown origin)
[9] = molecular target: cGMP-inhibited 3',5'-cyclic phosphodiesterase 3A (Homo sapiens, UniProt Q14432); test: Inhibition of PDE3A (unknown origin)
Plasmodium falciparum [10] = test: (§1) Antiplasmodial activity against Plasmodium falciparum 3D7A asexual erythrocytic stage assessed as reduction in [3H]hypoxanthine incorporation preincubated for 72 hrs followed by [3H]hypoxanthine addition and measured after 24 hrs by microbeta scintillation counting method; format: functional, organism-based
Plasmodium falciparum [11] = test: as §1, with “3D7A harboring with PKG T618Q mutant” for “3D7A”, “48” for “72”; format: functional, organism-based
[12] = molecular target: T3, Calcium-dependent protein kinase 4 (Plasmodium falciparum (isolate 3D7), UniProt Q8IBS5); test: Binding affinity to CDPK4 in Plasmodium falciparum 3D7 blood stage extract incubated for 1 hr in presence of ATP-competitive kinase inhibitor by kinobeads based pull down assay; conditions: read-out: Kd(app)
T3 sequence (Q8IBS5 whole entry): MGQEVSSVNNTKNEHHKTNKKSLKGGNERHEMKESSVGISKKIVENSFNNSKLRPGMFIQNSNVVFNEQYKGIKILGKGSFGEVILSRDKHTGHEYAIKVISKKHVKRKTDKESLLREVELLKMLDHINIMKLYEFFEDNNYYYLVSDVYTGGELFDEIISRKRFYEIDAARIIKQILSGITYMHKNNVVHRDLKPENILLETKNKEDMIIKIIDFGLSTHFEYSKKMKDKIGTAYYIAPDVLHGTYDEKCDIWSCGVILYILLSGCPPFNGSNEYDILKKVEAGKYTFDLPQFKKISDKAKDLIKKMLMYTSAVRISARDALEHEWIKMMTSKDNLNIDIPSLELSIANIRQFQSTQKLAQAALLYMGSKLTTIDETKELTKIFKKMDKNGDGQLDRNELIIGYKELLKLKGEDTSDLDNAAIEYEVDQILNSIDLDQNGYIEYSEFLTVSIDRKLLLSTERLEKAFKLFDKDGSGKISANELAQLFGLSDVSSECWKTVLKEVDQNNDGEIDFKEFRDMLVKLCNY
Procedure, shortened: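 Chemoproteomic competition used kinobeads or Sepharose beads derivatized with ligand at 1 mM. Free compound was tested at six concentrations between 0.08 and 20 μM, in two independent experiments. Proteins were SP3-digested, TMT 10-plex labelled and measured by LC-MS/MS. IC50s came from competition curves, and apparent Kd was corrected for protein depletion by the beads.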

[13] = Binding affinity to zinc finger (CCCH type) protein in Plasmodium falciparum 3D7 blood stage extract incubated for 1 hr in presence of ATP-competitive kinase inhibitor by kinobeads based pull down assay; conditions: read-out: Kd(app)
Casein kinase I = molecular target: T4, Casein kinase I (Plasmodium falciparum (isolate 3D7), UniProt Q8IHZ9); test: Binding affinity to CK1 in Plasmodium falciparum 3D7 blood stage extract incubated for 1 hr by kinobeads based pull down assay; conditions: read-out: Kd(app)
T4 sequence (Q8IHZ9 whole entry): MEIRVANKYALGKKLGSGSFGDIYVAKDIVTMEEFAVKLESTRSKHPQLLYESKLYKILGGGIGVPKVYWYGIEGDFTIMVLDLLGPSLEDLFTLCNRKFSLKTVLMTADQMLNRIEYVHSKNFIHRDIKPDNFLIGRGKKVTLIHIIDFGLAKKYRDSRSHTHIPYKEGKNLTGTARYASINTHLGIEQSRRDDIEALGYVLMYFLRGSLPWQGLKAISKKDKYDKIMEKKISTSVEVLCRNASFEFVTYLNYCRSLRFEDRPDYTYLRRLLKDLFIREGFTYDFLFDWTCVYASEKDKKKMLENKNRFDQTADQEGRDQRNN
Procedure, shortened: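 Chemoproteomic competition binding: Sepharose beads derivatized at 1 mM with the immobilized ligand (kinobeads prepared likewise). Free compound competed at six concentrations, 0.08–20 μM. Proteins were SP3-digested, TMT 10-plex labelled and quantified by LC-MS/MS on an Orbitrap. IC50 from the competition curve; apparent Kd corrected for protein depletion by the beads. Two independent experiments.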

[14] = Binding affinity to SRPK2 in Plasmodium falciparum 3D7 blood stage extract incubated for 1 hr in presence of ATP-competitive kinase inhibitor by kinobeads based pull down assay; conditions: read-out: Kd(app)
Procedure, shortened: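 The free compound competed over six concentrations from 0.08 to 20 μM. Proteins were digested by a modified SP3 protocol, labelled with TMT 10-plex and quantified by LC-MS/MS. Apparent Kd was derived from IC50 corrected for bead depletion. Two independent experiments were run.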

T1 sequence (P07550 whole entry): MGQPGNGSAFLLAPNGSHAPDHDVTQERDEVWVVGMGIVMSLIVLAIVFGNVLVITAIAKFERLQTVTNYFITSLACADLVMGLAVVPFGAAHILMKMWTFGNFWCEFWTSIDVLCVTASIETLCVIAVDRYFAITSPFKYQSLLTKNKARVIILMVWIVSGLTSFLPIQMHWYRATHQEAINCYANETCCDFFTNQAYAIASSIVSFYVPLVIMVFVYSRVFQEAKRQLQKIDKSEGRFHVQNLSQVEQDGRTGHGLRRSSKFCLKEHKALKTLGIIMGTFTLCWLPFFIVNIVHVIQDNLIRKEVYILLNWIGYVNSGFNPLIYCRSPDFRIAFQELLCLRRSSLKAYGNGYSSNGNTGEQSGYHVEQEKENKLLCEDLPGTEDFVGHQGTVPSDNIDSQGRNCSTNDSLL
Chain of Acetylcholinesterase (P22303 whole entry): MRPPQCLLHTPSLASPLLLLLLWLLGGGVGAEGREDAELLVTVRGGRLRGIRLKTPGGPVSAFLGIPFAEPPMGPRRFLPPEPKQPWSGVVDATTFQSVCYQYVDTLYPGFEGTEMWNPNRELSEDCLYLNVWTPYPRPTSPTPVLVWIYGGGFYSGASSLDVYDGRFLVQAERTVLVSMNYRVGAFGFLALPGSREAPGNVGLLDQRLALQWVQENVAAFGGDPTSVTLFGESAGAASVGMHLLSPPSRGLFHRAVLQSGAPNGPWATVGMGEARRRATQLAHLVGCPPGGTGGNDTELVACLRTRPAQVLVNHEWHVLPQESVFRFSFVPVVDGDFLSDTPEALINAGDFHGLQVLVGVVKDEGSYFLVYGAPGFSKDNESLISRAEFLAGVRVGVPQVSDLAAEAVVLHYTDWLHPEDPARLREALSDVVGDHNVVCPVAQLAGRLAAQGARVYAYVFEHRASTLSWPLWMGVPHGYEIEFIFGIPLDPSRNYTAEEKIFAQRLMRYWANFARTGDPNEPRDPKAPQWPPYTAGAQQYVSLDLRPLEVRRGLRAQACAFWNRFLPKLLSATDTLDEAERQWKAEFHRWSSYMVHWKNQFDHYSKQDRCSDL
Chain of Voltage-gated potassium channel, IKs; KCNQ1(Kv7.1)/KCNE1(MinK) (P51787 whole entry): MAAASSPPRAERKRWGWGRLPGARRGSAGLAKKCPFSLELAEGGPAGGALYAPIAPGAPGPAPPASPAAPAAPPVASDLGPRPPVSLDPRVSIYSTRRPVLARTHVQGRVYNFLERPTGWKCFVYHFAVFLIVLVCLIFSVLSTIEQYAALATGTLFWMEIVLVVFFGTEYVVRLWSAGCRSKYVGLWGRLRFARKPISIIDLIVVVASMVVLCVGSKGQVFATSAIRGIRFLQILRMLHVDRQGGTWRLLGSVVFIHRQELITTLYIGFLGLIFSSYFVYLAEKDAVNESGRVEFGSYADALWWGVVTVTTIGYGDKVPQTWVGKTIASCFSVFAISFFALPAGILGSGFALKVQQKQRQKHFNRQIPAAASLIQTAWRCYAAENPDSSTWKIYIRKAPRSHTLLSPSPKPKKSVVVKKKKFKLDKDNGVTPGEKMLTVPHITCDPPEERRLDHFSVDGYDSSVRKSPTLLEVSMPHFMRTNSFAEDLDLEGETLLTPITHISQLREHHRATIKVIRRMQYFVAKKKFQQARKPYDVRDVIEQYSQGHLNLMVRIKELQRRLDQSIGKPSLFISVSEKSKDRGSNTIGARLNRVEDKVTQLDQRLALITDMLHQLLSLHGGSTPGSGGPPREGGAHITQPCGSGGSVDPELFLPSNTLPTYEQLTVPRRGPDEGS
Chain of cGMP-inhibited 3',5'-cyclic phosphodiesterase 3A (Q14432 whole entry): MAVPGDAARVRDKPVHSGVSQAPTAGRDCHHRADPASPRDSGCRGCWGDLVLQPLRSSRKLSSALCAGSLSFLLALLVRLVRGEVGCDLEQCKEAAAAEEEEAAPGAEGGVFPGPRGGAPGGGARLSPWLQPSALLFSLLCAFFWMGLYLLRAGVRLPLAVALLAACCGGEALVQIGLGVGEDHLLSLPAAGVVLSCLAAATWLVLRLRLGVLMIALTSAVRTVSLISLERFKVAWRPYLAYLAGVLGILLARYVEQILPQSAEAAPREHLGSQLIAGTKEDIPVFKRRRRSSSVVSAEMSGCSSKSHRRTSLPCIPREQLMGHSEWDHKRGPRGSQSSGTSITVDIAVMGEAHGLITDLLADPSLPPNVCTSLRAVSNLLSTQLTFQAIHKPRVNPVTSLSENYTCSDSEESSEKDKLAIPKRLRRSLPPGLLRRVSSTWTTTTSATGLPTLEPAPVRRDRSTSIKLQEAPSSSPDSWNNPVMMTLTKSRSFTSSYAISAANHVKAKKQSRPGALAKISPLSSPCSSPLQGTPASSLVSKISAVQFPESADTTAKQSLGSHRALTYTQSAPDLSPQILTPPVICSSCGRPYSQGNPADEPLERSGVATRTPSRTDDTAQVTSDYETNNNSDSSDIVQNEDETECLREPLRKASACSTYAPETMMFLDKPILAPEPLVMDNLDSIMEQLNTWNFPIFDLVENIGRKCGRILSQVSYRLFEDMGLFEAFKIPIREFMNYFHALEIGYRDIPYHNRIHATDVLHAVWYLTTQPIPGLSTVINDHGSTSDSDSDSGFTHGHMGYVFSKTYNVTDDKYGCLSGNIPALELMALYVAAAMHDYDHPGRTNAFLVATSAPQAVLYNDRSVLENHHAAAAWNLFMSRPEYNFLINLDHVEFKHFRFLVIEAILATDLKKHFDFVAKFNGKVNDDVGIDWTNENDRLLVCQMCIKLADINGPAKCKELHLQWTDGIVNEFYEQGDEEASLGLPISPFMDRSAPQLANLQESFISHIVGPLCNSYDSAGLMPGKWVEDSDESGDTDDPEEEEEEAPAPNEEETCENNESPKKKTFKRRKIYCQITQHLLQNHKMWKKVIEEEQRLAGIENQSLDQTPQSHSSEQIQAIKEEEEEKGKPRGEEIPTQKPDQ

With `Cc1cc(Nc2nccc(-c3sc(C4CCNCC4)nc3-c3ccc(F)cc3)n2)ccn1` as the molecule, how does the solubility [1] read?
Its solubility is 410 µM (≈ 183 µg/mL).

And the Papp [2]?
Its Papp is 21 ×10⁻⁶ cm/s.

And the CLH [3]?
Its CLH is 1.62 mL/min/g.

What about the CLH [4] of the same molecule?
Its CLH is 0.87 mL/min/g.

What about the EC50 [5] of the same molecule?
The EC50 was over 100000 nM.

What about the IC50 [6] of the same molecule?
Its IC50 is over 100000 nM.

What about the IC50 [7] of the same molecule?
The IC50 was over 25000 nM.

And the EC50 [8]?
Its EC50 is over 50000 nM.

What about the IC50 (Acetylcholinesterase) of the same molecule?
Its IC50 is 400 nM.

What about the IC50 [9] of the same molecule?
The IC50 was over 100000 nM.

What about the EC50 (Plasmodium falciparum [10]) of the same molecule?
Its EC50 is 90 nM.

And the EC50 (Plasmodium falciparum [11])?
Its EC50 is 150 nM.

What about the Kd [12] of the same molecule?
Its Kd is 50 nM.

What about the Kd [13] of the same molecule?
Its Kd is 3900 nM.

What about the Kd (Casein kinase I) of the same molecule?
Its Kd is 150 nM.

What about the Kd [14] of the same molecule?
Its Kd is 190 nM.
